Measured values as given in BindingDB's records for doi:10.1021/jm9003297 (University of Bonn, 2009).

Legend:
[1] = molecular target: P2Y purinoceptor 12 (Homo sapiens, UniProt Q9H244); test: Displacement of [3H]PSB0413 from human platelet P2Y12 receptor
In short: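 Membranes from outdated human blood-bank platelets (4-5 days post-donation), washed, centrifuged, homogenized, stored at -80 °C. 100 µg protein incubated with 5 nM [³H]PSB-0413 in 50 mM Tris-HCl pH 7.4 for 1 h at rt, then filtered over GF/B. Nonspecific binding with 1 mM ADP. Screen at 10 µM. Ki from curves of 6-7 concentrations over 3 log units. At least three experiments in triplicate.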

[2] = Displacement of [3H]DPCPX from human adenosine A1 receptor expressed in CHO cells assessed as ratio of IC50 in presence of GTP to absence of GTP by GTP shift assay

P2Y purinoceptor 12, sequence (Q9H244 whole entry): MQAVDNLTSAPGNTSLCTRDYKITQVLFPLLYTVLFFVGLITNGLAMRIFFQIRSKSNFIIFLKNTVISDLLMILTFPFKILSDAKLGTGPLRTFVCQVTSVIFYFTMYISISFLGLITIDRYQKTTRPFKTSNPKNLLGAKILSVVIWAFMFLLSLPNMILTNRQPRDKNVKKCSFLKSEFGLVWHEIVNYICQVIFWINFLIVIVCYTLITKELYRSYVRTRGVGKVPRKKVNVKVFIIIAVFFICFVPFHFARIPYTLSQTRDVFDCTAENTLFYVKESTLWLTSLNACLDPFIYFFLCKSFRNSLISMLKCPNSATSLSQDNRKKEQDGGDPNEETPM

IC50 [2] [µM]	Compound	Ki [1] [µM]
–	CN(C)[C@@H]1C(=O)C(C(N)=O)C(=O)[C@@]2(O)C(=O)C3C(=O)c4c(O)ccc(Cl)c4[C@@](C)(O)[C@H]3C[C@@H]12 (stereo partly drawn)	> 10
–	CN(C)[C@@H]1C(=O)C(C(N)=O)C(=O)[C@@]2(O)C(=O)C3C(=O)c4c(O)cccc4[C@@](C)(O)[C@H]3C[C@@H]12 (stereo partly drawn) [Achromycin]	> 10
0.76	Nc1c(S(=O)(=O)O)cc(Nc2ccc(Nc3ncccn3)c(S(=O)(=O)O)c2)c2c1C(=O)c1ccccc1C2=O [Disodium 1-amino-4-[4-([1,3]diazine-2-ylamino)-3-sulfophenylamino]-9,10-dioxo-9,10-dihydroanthracene-2-sulfonate]	–
